Species: Homo sapiens
Experiment: Selectivity ratio, ratio of IC50 for human recombinant MAOA to IC50 for human recombinant MAOB
Details: not given; call rule not given here
How it was run: (§1)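 Enzyme: insect-cell microsomal recombinant human MAO-A or -B (0.0075 mg/mL) in 100 mM potassium phosphate, pH 7.4, isotonic with KCl. Kynuramine 45 µM (MAO-A) or 30 µM (MAO-B), inhibitor 0–100 µM, 37 °C, 20 min. Reaction stopped with 2 N NaOH. 4-Hydroxyquinoline fluorescence read at ex 310/em 400 nm against a calibration curve. IC50 taken from one-site fits of six concentrations, in triplicate. Selectivity = IC50(MAO-A)/IC50(MAO-B).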

Compound	Ratio IC50
CN(CCCCc1ccccc1)c1nc2c(c(=O)n(C)c(=O)n2C)n1C	12.7
Cn1c(=O)c2c(nc(Sc3ccccc3)n2C)n(C)c1=O	1.7
Cn1c(=O)c2c(nc(SCCc3ccccc3)n2C)n(C)c1=O	91.9
Cn1c(=O)c2c(nc(SCc3ccc(Cl)cc3)n2C)n(C)c1=O	14.4
Cn1c(=O)c2c(nc(NCCCCc3ccccc3)n2C)n(C)c1=O	3.2

These molecules were tested against T1, Amine oxidase [flavin-containing] B (Homo sapiens, UniProt P27338) (assay: Inhibition of human recombinant MAOB at 100 uM using kynuramine as substrate by fluorescence assay). Details: not given.
T1 sequence (P27338 whole entry): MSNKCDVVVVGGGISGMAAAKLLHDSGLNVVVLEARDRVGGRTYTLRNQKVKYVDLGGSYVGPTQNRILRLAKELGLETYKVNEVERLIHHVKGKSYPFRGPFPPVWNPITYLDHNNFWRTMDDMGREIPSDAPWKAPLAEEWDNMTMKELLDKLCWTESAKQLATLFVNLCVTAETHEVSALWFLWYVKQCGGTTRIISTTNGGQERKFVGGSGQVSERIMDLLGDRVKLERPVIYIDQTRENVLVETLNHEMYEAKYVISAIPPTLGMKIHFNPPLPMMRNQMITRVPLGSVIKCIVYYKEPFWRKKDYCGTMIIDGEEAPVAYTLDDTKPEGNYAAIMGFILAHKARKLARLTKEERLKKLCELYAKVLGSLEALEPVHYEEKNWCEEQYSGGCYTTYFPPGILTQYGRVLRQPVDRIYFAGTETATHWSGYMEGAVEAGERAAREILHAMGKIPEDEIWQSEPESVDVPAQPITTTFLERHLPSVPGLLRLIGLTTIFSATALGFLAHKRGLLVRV
How it was run: as §1

Compound	IC50
Cn1c(=O)c2c(nc(NC3CCCC3)n2C)n(C)c1=O	Not Active
COc1ccc(CSc2nc3c(c(=O)n(C)c(=O)n3C)n2C)cc1	Not Active
Cn1c(=O)c2c(nc(Nc3ccccc3)n2C)n(C)c1=O	Not Active
Cn1c(=O)c2c(nc(NCc3ccccc3)n2C)n(C)c1=O	Not Active
Cn1c(=O)c2c(nc(NCCCc3ccccc3)n2C)n(C)c1=O	Not Active

What follows are molecules tested against T1, Amine oxidase [flavin-containing] B (assay: Inhibition of human recombinant MAOB using kynuramine as substrate at 5.94 uM after 60 mins by fluorescence assay). Details: 1 h.
How it was run: (§2)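 Recombinant human MAO-A or -B (0.015–0.03 mg/mL) was preheated at 37 °C for 60 min in total and preincubated with inhibitor at about 2× its IC50 for 0, 15, 30 or 60 min in pH 7.4 potassium phosphate. Mixtures were diluted 2-fold with kynuramine (45 µM MAO-A, 30 µM MAO-B) and incubated 15 min at 37 °C. Residual 4-hydroxyquinoline formation was read by fluorescence.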

Compound	inhibition (INH)
CN(CCCCc1ccccc1)c1nc2c(c(=O)n(C)c(=O)n2C)n1C	Not Active

These molecules were tested against T2, Amine oxidase [flavin-containing] A (Homo sapiens, UniProt P21397) (assay: Inhibition of human recombinant MAOA using kynuramine as substrate by fluorescence assay). Details: not given.
T2 sequence (P21397 whole entry): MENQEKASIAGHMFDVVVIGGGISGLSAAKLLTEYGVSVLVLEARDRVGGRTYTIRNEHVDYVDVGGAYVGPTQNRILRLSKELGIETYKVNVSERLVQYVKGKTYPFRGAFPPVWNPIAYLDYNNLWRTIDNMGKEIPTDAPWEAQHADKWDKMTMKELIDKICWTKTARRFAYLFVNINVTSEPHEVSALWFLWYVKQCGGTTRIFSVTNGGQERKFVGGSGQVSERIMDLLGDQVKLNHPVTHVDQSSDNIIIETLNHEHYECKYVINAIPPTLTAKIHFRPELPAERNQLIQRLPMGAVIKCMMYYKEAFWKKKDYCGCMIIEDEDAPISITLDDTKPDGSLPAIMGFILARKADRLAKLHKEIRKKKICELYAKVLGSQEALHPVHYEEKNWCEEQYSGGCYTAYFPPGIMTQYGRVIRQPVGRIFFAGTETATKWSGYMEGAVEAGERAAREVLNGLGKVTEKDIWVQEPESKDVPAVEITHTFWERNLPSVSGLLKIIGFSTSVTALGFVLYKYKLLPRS
How it was run: as §1

Compound	IC50
CN(CCCCc1ccccc1)c1nc2c(c(=O)n(C)c(=O)n2C)n1C	37.7 µM
Cn1c(=O)c2c(nc(Sc3ccccc3)n2C)n(C)c1=O	56.4 µM
Cn1c(=O)c2c(nc(SCCc3ccccc3)n2C)n(C)c1=O	20.5 µM
Cn1c(=O)c2c(nc(SCc3ccc(Cl)cc3)n2C)n(C)c1=O	2.77 µM
Cn1c(=O)c2c(nc(NCCCCc3ccccc3)n2C)n(C)c1=O	30.9 µM

What follows are molecules tested against T1, Amine oxidase [flavin-containing] B (assay: Time dependent inhibition of human recombinant MAOB using kynuramine as substrate at 5.94 uM by fluorescence assay). Details: not given.
How it was run: as §2

Compound	TDI
CN(CCCCc1ccccc1)c1nc2c(c(=O)n(C)c(=O)n2C)n1C	Not Active

What follows are molecules tested against T1, Amine oxidase [flavin-containing] B (assay: Reversible Inhibition of human recombinant MAOB using kynuramine as substrate at 2 times IC50 up to 60 mins). Details: 1 h.
How it was run: as §2

Compound	inhibition (INH)
CN(CCCCc1ccccc1)c1nc2c(c(=O)n(C)c(=O)n2C)n1C	Active

These molecules were tested against T1, Amine oxidase [flavin-containing] B (assay: Inhibition of human recombinant MAOB using kynuramine as substrate by fluorescence assay). Details: not given.
How it was run: as §1

Compound	IC50
Cn1c(=O)c2c(nc(NCCc3ccccn3)n2C)n(C)c1=O	19.4 µM
CN(CCCCc1ccccc1)c1nc2c(c(=O)n(C)c(=O)n2C)n1C	2.97 µM
Cn1c(=O)c2c(nc(Sc3ccccc3)n2C)n(C)c1=O	33.2 µM
Cn1c(=O)c2c(nc(SCCc3ccccc3)n2C)n(C)c1=O	0.223 µM
Cn1c(=O)c2c(nc(SCc3ccc(Cl)cc3)n2C)n(C)c1=O	0.192 µM
Cn1c(=O)c2c(nc(NCCCCc3ccccc3)n2C)n(C)c1=O	9.6 µM

These molecules were tested against T2, Amine oxidase [flavin-containing] A (assay: Inhibition of human recombinant MAOA at 100 uM using kynuramine as substrate by fluorescence assay). Details: not given.
How it was run: as §1

Compound	IC50
Cn1c(=O)c2c(nc(NCCc3ccccn3)n2C)n(C)c1=O	Not Active
Cn1c(=O)c2c(nc(NC3CCCC3)n2C)n(C)c1=O	Not Active
COc1ccc(CSc2nc3c(c(=O)n(C)c(=O)n3C)n2C)cc1	Not Active
Cn1c(=O)c2c(nc(Nc3ccccc3)n2C)n(C)c1=O	Not Active
Cn1c(=O)c2c(nc(NCc3ccccc3)n2C)n(C)c1=O	Not Active
Cn1c(=O)c2c(nc(NCCCc3ccccc3)n2C)n(C)c1=O	Not Active
